From ChEMBL document CHEMBL1136847, “Syntheses and potential anti-prostate cancer activities of ionone-based chalcones” (Bioorg Med Chem Lett, 2009)
Active and inactive are the calls of the source. The rule behind the calls is not given here.

Legend:
[1] = test system: LNCaP; assay: Cytotoxicity against androgen-dependent human LNCAP cells with T877A AR mutant after 72 hrs by MTT assay; format: functional, cell-based
Summary of the method: (§1)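 Cells seeded at 6000–7000 per well in RPMI 1640 with 10% FBS, penicillin and streptomycin, left overnight, then exposed to a range of concentrations from DMSO stock (final DMSO 0.5%) for 72 h. MTT added for a further 2 h and formazan from viable cells read. IC50 taken from survival curves, 50% inhibition relative to 0.5% DMSO control; top concentration 150 µM.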

[2] = test system: PC-3; assay: Cytotoxicity against androgen-independent human PC3 cells after 72 hrs by MTT assay; format: functional, cell-based; settings: for IC50: PC-3, 72 h; summary of the method: as §1
[3] = test system: CWR22R; assay: Cytotoxicity against human 22Rv1 cells with H874Y AR mutant after 72 hrs by MTT assay; format: functional, cell-based; settings: 22Rv1, 72 h; summary of the method: as §1
[4] = Cytotoxicity against androgen-independent human C4-2B cells with T877A mutant after 72 hrs by MTT assay; format: functional, cell-based; settings: LNCaP C4-2B; summary of the method: as §1
[5] = Cytotoxicity against androgen-dependent human MDA PCa 2b cells with T877A/L701H AR mutant after 72 hrs by MTT assay; format: functional, cell-based
Summary of the method: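 Seeded at 6000–7000 cells per well in BRFF-HPC1 medium with 20% FBS, incubated overnight, then treated with serial concentrations diluted from DMSO stock (final DMSO 0.5%) for 72 h. Viability by MTT, 2 h with reagent, formazan measured. IC50 from survival curves as 50% inhibition versus 0.5% DMSO vehicle; maximum concentration tested 150 µM.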

[6] = Cytotoxicity against human RWPE1 cells after 72 hrs by MTT assay; format: cell-based; settings: RWPE-1, 72 h
Summary of the method: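 Non-tumorigenic prostate epithelial line plated at 6000–7000 cells per well in keratinocyte serum-free medium with 0.05 mg/mL bovine pituitary extract and 5 ng/mL EGF; overnight attachment, then compounds at various concentrations in 0.5% final DMSO for 72 h. MTT 2 h, formazan read; IC50 from survival curves versus DMSO control.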

SMILES	IC50 [1]	IC50 [2]	IC50 [3]	IC50 [4]	Activity [2]	IC50 [5]	IC50 [6]
CC1=C(/C=C/C(=O)/C=C/c2cccc([N+](=O)[O-])c2)C(C)(C)CCC1	2.7 µM	10 µM	–	–	–	–	–
CC1=C(/C=C/C(=O)/C=C/c2ccc(-c3ccccc3)cc2)C(C)(C)CCC1	14.8 µM	47.8 µM	–	–	–	–	–
CC1=C(/C=C/C(=O)/C=C/c2ccc(O)c([N+](=O)[O-])c2)C(C)(C)CCC1	26.8 µM	> 50 µM	–	–	–	–	–
CC1=C(/C=C/C(=O)/C=C/c2ccc([N+](=O)[O-])cc2)C(C)(C)CCC1O (centres undefined)	4.2 µM	15 µM	4.1 µM	–	–	–	–
COc1ccc(/C=C/C(=O)/C=C/C2=C(C)CCCC2(C)C)cc1O	9.9 µM	37.4 µM	–	–	–	–	–
CC1=C(/C=C/C(=O)/C=C/c2cc(F)cc(C(F)(F)F)c2)C(C)(C)CCC1O (centres undefined)	1.1 µM	3 µM	2.4 µM	–	–	–	–
CC1=C(/C=C/C(=O)/C=C/c2cccc(C)c2)C(C)(C)CCC1	17.8 µM	35 µM	–	–	–	–	–
COc1cc(/C=C/C(=O)/C=C/C2=C(C)CCCC2(C)C)ccc1O	9.5 µM	21.3 µM	–	–	–	–	–
CC1=CCCC(C)(C)C1/C=C/C(=O)/C=C/c1ccccc1C(F)(F)F (centres undefined)	22.6 µM	19 µM	18.4 µM	11.7 µM	–	–	–
CC1=CCCC(C)(C)C1/C=C/C(=O)/C=C/c1cccc(C)c1 (centres undefined)	12.2 µM	5.9 µM	15.2 µM	6.2 µM	–	–	–
CC(=O)/C=C/C1C(C)=CCCC1(C)C (stereo not drawn) [ALPHA-IONONE]	151 µM	–	–	–	inactive	–	–
CC1=C(/C=C/C(=O)/C=C/c2ccccc2C(F)(F)F)C(C)(C)CCC1O (centres undefined)	2.9 µM	3.7 µM	2.3 µM	–	–	2.9 µM	–
CC1=C(/C=C/C(=O)/C=C/c2ccc(F)c(C(F)(F)F)c2)C(C)(C)CCC1O (centres undefined)	2.2 µM	7.3 µM	3.2 µM	7.3 µM	–	10 µM	–
CC1=C(/C=C/C(=O)/C=C/c2ccc(F)cc2)C(C)(C)CCC1	7.3 µM	25.8 µM	–	–	–	–	–
CC1=C(/C=C/C(=O)/C=C/c2cccc(C(F)(F)F)c2F)C(C)(C)CCC1O (centres undefined)	1.1 µM	2.1 µM	–	–	–	–	–
CC1=CCCC(C)(C)C1/C=C/C(=O)/C=C/c1ccccc1F (centres undefined)	1.6 µM	4.8 µM	9.4 µM	6 µM	–	8.3 µM	–
CC1=CCCC(C)(C)C1/C=C/C(=O)/C=C/c1cc(C(F)(F)F)ccc1F (centres undefined)	1.7 µM	3.1 µM	3.5 µM	4.7 µM	–	3 µM	–
CC1=CCCC(C)(C)C1/C=C/C(=O)/C=C/c1cccc([N+](=O)[O-])c1 (centres undefined)	3.3 µM	2.9 µM	4.7 µM	4 µM	–	5.9 µM	–
CC1=C(/C=C/C(=O)/C=C/c2ccccc2)C(C)(C)CCC1O (centres undefined)	5.8 µM	15.5 µM	8 µM	1.8 µM	–	12.6 µM	–
CC1=CCCC(C)(C)C1/C=C/C(=O)/C=C/c1cccc(C(F)(F)F)c1 (centres undefined)	1 µM	5.2 µM	2.9 µM	4.4 µM	–	4.4 µM	–
CC1=C(/C=C/C(=O)/C=C/c2ccc(F)cc2)C(C)(C)CCC1O (centres undefined)	3.9 µM	6.2 µM	7.5 µM	4 µM	–	–	–
CCOc1ccc(/C=C/C(=O)/C=C/C2=C(C)CCCC2(C)C)cc1OCC	8.2 µM	> 50 µM	–	–	–	–	–

SMILES	IC50 [1]	IC50 [2]	IC50 [3]	IC50 [4]	Activity [2]	IC50 [5]	IC50 [6]
CC1=C(/C=C/C(=O)/C=C/c2cc([N+](=O)[O-])ccc2Cl)C(C)(C)CCC1	4.2 µM	18.9 µM	–	–	–	–	–
CC1=C(/C=C/C(=O)/C=C/c2ccccc2F)C(C)(C)CCC1O (centres undefined)	2.9 µM	10.4 µM	3.3 µM	–	–	–	–
CC1=C(/C=C/C(=O)/C=C/c2cc(C(F)(F)F)cc(C(F)(F)F)c2)C(C)(C)CCC1O (centres undefined)	2.1 µM	7 µM	2.2 µM	–	–	3.5 µM	–
CC1=C(/C=C/C(=O)/C=C/c2ccc(C(F)(F)F)cc2)C(C)(C)CCC1O (centres undefined)	3 µM	10.2 µM	3.2 µM	–	–	9.3 µM	–
COc1cccc(/C=C/C(=O)/C=C/C2=C(C)C(O)CCC2(C)C)c1 (centres undefined)	4.9 µM	6.5 µM	–	–	–	–	–
CC1=C(/C=C/C(=O)/C=C/c2c(F)cccc2C(F)(F)F)C(C)(C)CCC1O (centres undefined)	4.9 µM	8.8 µM	8.9 µM	–	–	–	–
CC1=C(/C=C/C(=O)/C=C/c2cccc(C(F)(F)F)c2)C(C)(C)CCC1	2.8 µM	7.7 µM	–	–	–	–	–
CC1=C(/C=C/C(=O)/C=C/c2cccc(C)c2)C(C)(C)CCC1O (centres undefined)	4.1 µM	6.2 µM	4.4 µM	–	–	19 µM	–
CC1=C(/C=C/C(=O)/C=C/c2cccc([N+](=O)[O-])c2)C(C)(C)CCC1O (centres undefined)	2 µM	5.8 µM	1.9 µM	–	–	6 µM	1.9 µM
COc1ccc(/C=C/C(=O)/C=C/C2=C(C)CCCC2(C)C)cc1OC	9.5 µM	42 µM	–	–	–	–	–
CC1=C(/C=C/C(=O)/C=C/c2ccccc2F)C(C)(C)CCC1	10.7 µM	22.1 µM	–	–	–	–	–
CC1=C(/C=C/C(=O)/C=C/c2cccc(F)c2)C(C)(C)CCC1O (centres undefined)	4.4 µM	16 µM	5.6 µM	–	–	–	–
CC1=C(/C=C/C(=O)/C=C/c2ccc(C(F)(F)F)cc2)C(C)(C)CCC1	9.1 µM	12 µM	–	–	–	–	–
CC1=C(/C=C/C(=O)/C=C/c2cccc(F)c2)C(C)(C)CCC1	12.9 µM	18.7 µM	–	–	–	–	–
CC1=C(/C=C/C(=O)/C=C/c2ccc(C(F)(F)F)cc2F)C(C)(C)CCC1O (centres undefined)	2.6 µM	4.6 µM	3.8 µM	–	–	–	–
CC1=C(/C=C/C(=O)/C=C/c2cccc(C#N)c2)C(C)(C)CCC1O (centres undefined)	1.8 µM	7.2 µM	2.2 µM	–	–	–	1.9 µM
CC1=C(/C=C/C(=O)/C=C/c2cc(C(F)(F)F)ccc2C(F)(F)F)C(C)(C)CCC1O (centres undefined)	3.2 µM	1.9 µM	–	–	–	4 µM	–
CC1=CCCC(C)(C)C1/C=C/C(=O)/C=C/c1ccc(C(F)(F)F)cc1 (centres undefined)	4.7 µM	7.9 µM	3.3 µM	5.2 µM	–	7 µM	–
CC1=C(/C=C/C(=O)/C=C/c2cc(C(F)(F)F)ccc2F)C(C)(C)CCC1O (centres undefined)	1.7 µM	3.6 µM	2 µM	–	–	–	–
CCOC(OCC)c1cccc(/C=C/C(=O)/C=C/C2=C(C)C(O)CCC2(C)C)c1 (centres undefined)	1.8 µM	4.7 µM	–	–	–	–	–
CC1=C(/C=C/C(=O)/C=C/c2cc(C(F)(F)F)cc(C(F)(F)F)c2)C(C)(C)CCC1	8.7 µM	7.2 µM	–	–	–	–	–
